Measurements: ChEMBL document CHEMBL4725467, “Antiferroptotic Activity of Phenothiazine Analogues: A Novel Therapeutic Strategy for Oxidative Stress Related Disease” (ACS Med Chem Lett, 2020)
Calls of active or inactive are those of the source. No cut-off for these calls is given here.

Assays:
Lymphocyte [1] = assay: Induction of mitochondria membrane potential depolarization in FRDA patient-derived lymphocyte at 2.5 uM incubated for 16 hrs by JC-1 probe based flow cytometry analysis; assay type: functional; conditions: Homo sapiens
Method in brief: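 Mitochondrial inner membrane potential in FRDA lymphocytes measured by flow cytometry with the ratiometric probe JC-1. Percent of cells with intact Δψm taken from a two-dimensional color density dot plot. Duplicates run in two independent runs.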

Lymphocyte [2] = assay: Anti-ferroptotic activity in FRDA patient-derived Lymphocyte assessed as reduction in RSL3-induced lipid peroxidation incubated for overnight followed by RSL3 stimulation and measured after 90 mins by FACS analysis; assay type: functional, cell-based; conditions: Homo sapiens, 1.5 h
Method in brief: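 FRDA patient lymphocytes pretreated with a range of concentrations, then challenged with RSL3 (GPX4 inhibitor) at 2 μM; lipid peroxidation read with the C11-BODIPY581/591 fluorescent probe. EC50 taken from dose–response curves by nonlinear regression fit.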

[3] = Inhibition of erastin-induced cell death in FRDA patient-derived fibroblast assessed as depletion of cellular ATP incubated for 12 hrs followed by erastin stimulation and measured after by luciferase-linked ATPase enzymatic assay; assay type: functional, tissue-based; conditions: Homo sapiens
Method in brief: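 Primary FRDA patient fibroblasts treated with compound, then challenged with erastin (cystine-glutamate exchange inhibitor, GSH depletion). Cell death read as depletion of cellular ATP by a luciferase-linked kit assay.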

Lymphocyte [4] = assay: Cytotoxicity against FRDA patient-derived lymphocyte at 2.5 uM incubated for 24 to 48 hrs by flow cytometry analysis; assay type: cell-based; conditions: human, time 24-48 hrs
Method in brief: (§1)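 FRDA lymphocytes kept 24 h in glucose-free medium with galactose to force reliance on mitochondrial ATP. Viability by flow cytometry with dual staining, calcein-AM for live and ethidium homodimer-1 for dead cells. Percent live cells taken from a two-dimensional color density dot plot. Duplicates run in two independent experiments.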

HepG2 = assay: Inhibition of ferroptosis in human HepG2 cells assessed as increase in pAMPK/AMPK ratio at 1 uM incubated for 24 hrs by Western blot analysis; assay type: functional, cell-based
Method in brief: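 HepG2 cells treated with or without compound. AMPK, p-AMPK and β-actin (loading control) detected by Western blot and quantified as p-AMPK/AMPK ratio. Triplicate experiments, mean ± SEM.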

Lymphocyte [5] = assay: Induction of ATP production in FRDA patient-derived lymphocyte at 0.1 to 2.5 uM incubated for 24 hrs by luciferase-linked ATPase enzymatic assay; assay type: functional, tissue-based; conditions: Homo sapiens, dose microM 0.1-2.5, time 24.0 hrs
Method in brief: (§2)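 Total cellular ATP in cultured FRDA lymphocytes after 24 h with compound in glucose-free medium with 25 mM galactose, to force OXPHOS dependence. Tested range 100 nM–2.5 μM. Expressed as percent of total ATP relative to untreated control.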

Lymphocyte [6] = assay: Induction of ATP production in FRDA patient-derived lymphocyte at 0.1 uM incubated for 24 hrs by luciferase-linked ATPase enzymatic assay; assay type: functional, tissue-based; conditions: Homo sapiens; method in brief: as §2
Lymphocyte [7] = assay: Induction of ATP production in FRDA patient-derived lymphocyte at 2.5 uM incubated for 24 hrs by luciferase-linked ATPase enzymatic assay; assay type: functional, tissue-based; conditions: Homo sapiens; method in brief: as §2
Lymphocyte [8] = assay: Induction of ATP production in FRDA patient-derived lymphocyte at 0.1 to 0.5 uM incubated for 24 hrs by luciferase-linked ATPase enzymatic assay; assay type: functional, tissue-based; conditions: Homo sapiens, dose microM 0.1-0.5, time 24.0 hrs; method in brief: as §2
Lymphocyte [9] = assay: Cytotoxicity against FRDA patient-derived lymphocyte at 0.25 to 2.5 uM incubated for 24 to 48 hrs by flow cytometry analysis; assay type: cell-based; conditions: human, dose 0.25-2.5 µM, time 24-48 hrs; method in brief: as §1
Lymphocyte [10] = assay: Induction of ATP production in FRDA patient-derived lymphocyte at 0.1 and 0.25 uM incubated for 24 hrs by luciferase-linked ATPase enzymatic assay; assay type: functional, tissue-based; conditions: Homo sapiens, dose microM 0.1-0.25, time 24.0 hrs; method in brief: as §2
Lymphocyte [11] = assay: Induction of ATP production in FRDA patient-derived lymphocyte incubated for 24 hrs by luciferase-linked ATPase enzymatic assay; assay type: functional, tissue-based; conditions: Homo sapiens, dose microM 0.25-2.5, time 24.0 hrs; method in brief: as §2

EC50 (Lymphocyte [2]) | SMILES | Activity (Lymphocyte [1]) | EC50 [3] | Activity (Lymphocyte [4]) | other results
54 nM | CCCCCCCCCCCCc1cc2nc3ccc(N(C)C)cc3sc-2cc1=[N+](C)C.[I-] | Active | 35 nM | Toxic | 
25 nM | CCCCCCCCCCCCCCCCc1cc2nc3ccc(N(C)C)cc3sc-2cc1=O |  | 22 nM |  | Activity (Lymphocyte [7]): inactive; Activity (Lymphocyte [8]): Active; Activity (Lymphocyte [9]): Non-Toxic
16 nM | CCCCCCCCCCCCc1cc2nc3ccc(N(C)C)cc3sc-2cc1=O | Active | 15 nM |  | Activity (Lymphocyte [7]): inactive; Activity (Lymphocyte [8]): Active; Activity (Lymphocyte [9]): Non-Toxic
26 nM | CN(C)c1ccc2nc3ccc(=O)cc-3sc2c1 | Active | 27 nM |  | pAMPK/AMPK ratio increase (active/not active) (HepG2): Active
88 nM | CN(C)c1ccc2nc3ccc(N(C)C)cc3[s+]c2c1.[Cl-] [METHYLENE BLUE ANHYDROUS] |  | 43 nM | Toxic | 
22 nM | Clc1cccc(CNC2=Nc3ccccc3NC23CCNCC3)c1 |  | 22 nM |  | 
12 nM | CCCCCCCCCc1cc2nc3ccc(N(C)C)cc3sc-2cc1=O | Active | 11 nM | Toxic | Activity (Lymphocyte [6]): Active
> 2500 nM | CC(=O)N1c2ccc(N(C)C)cc2Sc2cc(N(C)C)ccc21 |  |  |  | 
53 nM | CCCCCCCCCc1cc2nc3ccc(N(C)C)cc3sc-2cc1=[N+](C)C.[I-] | Active | 37 nM | Toxic | Activity (Lymphocyte [5]): inactive

More lines, now with the values behind:

SMILES | EC50 (Lymphocyte [2]) | Activity (Lymphocyte [1]) | EC50 [3] | Activity (Lymphocyte [4]) | other results
CCCCCCCCCCc1cc2nc3ccc(N(C)C)cc3sc-2cc1=[N+](C)C.[I-] | 38 nM | Active | 29 nM | Toxic | pAMPK/AMPK ratio increase (active/not active) (HepG2): Active; Activity (Lymphocyte [5]): inactive
CCCCCCCCCCc1cc2nc3ccc(N(C)C)cc3sc-2cc1=O | 9 nM | Active | 10 nM | Toxic | pAMPK/AMPK ratio increase (active/not active) (HepG2): Active; Activity (Lymphocyte [6]): Active
CCCCCCCCCCCCCCCCc1cc2nc3ccc(N(C)C)cc3sc-2cc1=[N+](C)C.[I-] | 70 nM |  | 55 nM |  | Activity (Lymphocyte [10]): Active; Activity (Lymphocyte [7]): inactive; Activity (Lymphocyte [9]): Non-Toxic
CCOC(=O)c1ccc(NC2CCCCC2)c(N)c1 | 48 nM |  | 33 nM |  | 
Cc1c(C)c2c(c(C)c1O)CC[C@@](C)(CCC[C@H](C)CCC[C@H](C)CCCC(C)C)O2 [ALPHA-TOCOPHEROL] | > 500 nM |  | > 500 nM |  | 
CCCCCCCCc1cc2nc3ccc(N(C)C)cc3sc-2cc1=[N+](C)C.[I-] | 76 nM | Active | 39 nM | Toxic | Activity (Lymphocyte [5]): inactive
CN(C)c1ccc2nc3ccc(=[N+](C)C)cc-3sc2c1 |  | Active |  |  | Activity (Lymphocyte [11]): inactive; pAMPK/AMPK ratio increase (active/not active) (HepG2): inactive; Activity (Lymphocyte [6]): Active
CCCCCCCCc1cc2nc3ccc(N(C)C)cc3sc-2cc1=O | 14 nM | Active | 15 nM | Toxic | Activity (Lymphocyte [6]): Active
